# Measured values as given in publication PMC6099444 (Journal of Clinical Pharmacology, 2018).
# Entries after “also recorded” stand apart in the source; their conditions may differ.
# Tests used:
# Format in all cases: in vivo, human
# [1] = Plasma pharmacokinetics, phase 1b multiple-dose drug-drug interaction study; details: for plasma exposure on coadministration, result in words: verinurad: with allopurinol 300 mg, colchicine: with verinurad 10 mg
# In short: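 Adult males with gout were randomized 1:1 to two sequences. They took a once-daily oral xanthine oxidase inhibitor 300 mg or urate reabsorption inhibitor 10 mg alone (days 1–7), both (days 8–14), then the other agent (days 15–21). Fasted overnight, no food 4 h postdose. Plasma was sampled days −1, 7, 14, 21 predose to 24 h. Parent and metabolite were measured by LC-MS/MS (methanol precipitation, isotope internal standards). Noncompartmental Tmax, Cmax, AUC0‐24; geometric LS mean ratio combo/alone.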
# Urine pharmacokinetics = details: for Ae0‐24: urine; for Ae0‐24 / CLR0‐24: geometric LS mean (95% CI)
# serum uric acid = experiment: Serum uric acid pharmacodynamics in adult male subjects with gout; details: verinurad 10 mg, allopurinol 300 mg, once daily for 7 days, alone or combined
# In short: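 Adult males with gout received a once-daily oral xanthine oxidase inhibitor 300 mg, a urate reabsorption inhibitor 10 mg, or both for 7 days each in a randomized crossover sequence. Fasted overnight before sampling. Serum was drawn days 7, 14, 21 predose to 24 h postdose, with extra predose points day 1, and uric acid measured by a central lab. Read-out is maximum % change from time-matched day −1 baseline.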
# urine uric acid = experiment: Urine uric acid pharmacodynamics; details: for CLUR, Mean (SD) / FEUA, Mean (SD) / AeUR, Change From Baseline (%) / CLUR, Change From Baseline (%) / FEUA, Change From Baseline (%) / AeUR, Mean (SD) / AeUR, %Change From Baseline / CLUR, %Change From Baseline / FEUA, %Change From Baseline: ALLO 300 mg or both; for AeUR, Change From Baseline (%) / CLUR, Change From Baseline (%) / FEUA, Change From Baseline (%) / AeUR, %Change From Baseline / CLUR, %Change From Baseline / FEUA, %Change From Baseline: mean (SD)
# In short: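 Total-catch urine was collected days 1, 7, 8, 14, 21 in intervals from 0–1 to 22–24 h postdose. Water: 240 mL on waking and at 22 h, 160 mL frequently postdose. Uric acid and creatinine were assayed centrally. AeUR = concentration × volume; CLUR = AeUR/plasma urate AUC same interval; fractional excretion = (CLUR/CrCl) × 100; rate = AeUR/interval hours. % change uses time-matched day −1 baseline.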
# [2] = VERU 10 mg + ALLO 300 mg compared with allopurinol alone
# [3] = VERU 10 mg + ALLO 300 mg compared with allopurinol alone, plasma
# [4] = treatment ALLO 300 mg once daily
# [5] = treatment VERU 10 mg + ALLO 300 mg once daily
# [6] = 0‐ to 12‐hour interval, VERU 10 mg
# [7] = 0‐ to 12‐hour interval, multiple daily doses VERU 10 mg
# [8] = 0‐ to 24‐hour interval, VERU 10 mg
# [9] = 12‐ to 24‐hour interval, VERU 10 mg
# [10] = VERU 10 mg + ALLO 300 mg compared with allopurinol alone, plasma, listed as oxypurinol
# [11] = treatment VERU 10 mg once daily
structure (smiles),measurement,setting,value
"Oc1ncnc2[nH]ncc12 [Allopurinol, allopurinol]","AUC on coadministration of verinurad, result in words",[1]; [2],unaffected; also recorded: unaltered
same,increase in Cmax on coadministration of verinurad,[1]; [3],33%
same,Cmax,"[1]; treatment ALLO 300 mg once daily, plasma, geometric LS mean (95% CI)",1.13 (0.89‐1.43) μg/mL
same,Ae0‐24,Urine pharmacokinetics; [4],25.4 (22.1‐29.2) mg
same,Ae0‐24,Urine pharmacokinetics; [5],22.7 (19.2‐26.9) mg
same,maximum decrease in serum urate,serum uric acid,43%
same,decrease in 24 hr fractional excretion of urate compared with baseline,"urine uric acid; 0-24 h, allopurinol 300 mg",12.0%
same,decrease in CLUR compared with baseline,"urine uric acid; 0-24 h, allopurinol 300 mg",8.5%
same,decrease in 24‐hour AeUR compared with baseline,"urine uric acid; 0-24 h, allopurinol 300 mg alone or with verinurad 10 mg",47.4%
same,"CLUR, Mean (SD)",urine uric acid; [6],6.50 (1.18) mL/min
same,"FEUA, Mean (SD)",urine uric acid; [6],4.06 (0.47) %
same,"AeUR, Change From Baseline (%)",urine uric acid; [6],−46.8 (7.3) %
same,"CLUR, Change From Baseline (%)",urine uric acid; [6],−6.0 (12.0) %
same,"FEUA, Change From Baseline (%)",urine uric acid; [6],−9.7 (9.2) %
same,"AeUR, Mean (SD)",urine uric acid; [7],231 (45) mg
same,"AeUR, Mean (SD)",urine uric acid; [8],363 (73) mg
same,"CLUR, Mean (SD)",urine uric acid; [8],5.00 (1.13) mL/min
same,"FEUA, Mean (SD)",urine uric acid; [8],3.69 (0.59) %
same,"AeUR, %Change From Baseline",urine uric acid; [8],−47.4 (7.6) %
same,"CLUR, %Change From Baseline",urine uric acid; [8],−8.50 (14.8) %
same,"FEUA, %Change From Baseline",urine uric acid; [8],−12.0 (12.2) %
same,decrease in rate of uric acid excretion,"urine uric acid; 2‐3 hour urine collection interval postdose, allopurinol 300 mg",46%
same,"CLUR, Mean (SD)",urine uric acid; [9],3.62 (1.30) mL/min
same,"FEUA, Mean (SD)",urine uric acid; [9],3.19 (0.62) %
same,"AeUR, Change From Baseline (%)",urine uric acid; [9],−45.4 (14.5) %
same,"CLUR, Change From Baseline (%)",urine uric acid; [9],−9.4 (23.2) %
same,"FEUA, Change From Baseline (%)",urine uric acid; [9],−7.6 (14.6) %
same,maximum rate of uric acid excreted in urine compared with the maximum observed baseline rate,"urine uric acid; highest mean rate, 2‐3 hour urine collection interval postdose (combination 2‐3 and 3‐4 hour), verinurad 10 mg, allopurinol 300 mg",−46%
"COc1cc2c(c(OC)c1OC)-c1ccc(OC)c(=O)cc1[C@@H](NC(C)=O)CC2 [Colchicine, colchicine, reference compound]","plasma exposure on coadministration, result in words",[1],unaltered
"O=c1[nH]c(=O)c2c[nH]nc2[nH]1 [Oxypurinol, oxypurinol]",decrease in AUC on coadministration of verinurad,[1]; [3],38%
same,decrease in Cmax on coadministration of verinurad,[1]; [3],32%
same,decrease in AUC on coadministration of verinurad,[1]; [10],approximately 38%
same,decrease in Cmax on coadministration of verinurad,[1]; [10],approximately 32%
same,Cmax,"[1]; male, human, plasma, oral, 300 mg",12800 ng/mL
same,increase in renal clearance on coadministration of verinurad,Urine pharmacokinetics; [2],93%
same,increase in urinary excretion on coadministration of verinurad,Urine pharmacokinetics; [2],19%
same,Ae0‐24,Urine pharmacokinetics; [4],231 (216‐248) mg
same,Ae0‐24,Urine pharmacokinetics; [5],275 (262‐290) mg
CC(C)(Sc1ccncc1-c1ccc(C#N)c2ccccc12)C(=O)O [Verinurad],"plasma exposure on coadministration, result in words",[1],unaffected
same,CLR0‐24,Urine pharmacokinetics; [5],9.75 (7.73‐12.3) mL/min
same,Ae0‐24,Urine pharmacokinetics; [5],67.2 (51.7‐87.4) μg
same,CLR0‐24,Urine pharmacokinetics; [11],9.28 (7.43‐11.6) mL/min
same,Ae0‐24,Urine pharmacokinetics; [11],66.8 (51.8‐86.1) μg
same,maximum decrease in serum urate,serum uric acid,51%
same,"CLUR, Mean (SD)",urine uric acid; [6],16.3 (4.57) mL/min
same,"FEUA, Mean (SD)",urine uric acid; [6],11.6 (3.77) %
same,"AeUR, Change From Baseline (%)",urine uric acid; [6],21.4 (23.3) %
same,"CLUR, Change From Baseline (%)",urine uric acid; [6],153 (77.0) %
same,"FEUA, Change From Baseline (%)",urine uric acid; [6],160 (96.6) %
same,"AeUR, Mean (SD)",urine uric acid; [7],490 (71) mg
same,"AeUR, Mean (SD)",urine uric acid; [8],739 (84) mg
same,"CLUR, Mean (SD)",urine uric acid; [8],11.5 (2.74) mL/min
same,"FEUA, Mean (SD)",urine uric acid; [8],9.19 (3.28) %
same,"AeUR, %Change From Baseline",urine uric acid; [8],9.9 (21.5) %
same,"CLUR, %Change From Baseline",urine uric acid; [8],122 (105) %
same,"FEUA, %Change From Baseline",urine uric acid; [8],77.4 (36.0) %
same,"AeUR, Mean (SD)",urine uric acid; [9],250 (52) mg
same,"CLUR, Mean (SD)",urine uric acid; [9],6.74 (0.96) mL/min
same,"FEUA, Mean (SD)",urine uric acid; [9],5.88 (1.78) %
same,"AeUR, Change From Baseline (%)",urine uric acid; [9],4.2 (48.0) %
same,"CLUR, Change From Baseline (%)",urine uric acid; [9],95.5 (148) %
same,"FEUA, Change From Baseline (%)",urine uric acid; [9],49.9 (21.9) %
